Source: PubChem
In the library only some 3.1% were active in any assay of this set; here they are far more common.
miR122 inh – miR-122 Renilla sensor signal increase in Huh7, primary screen, miR-122 inhibitor project, cell-based, single point, plate reader | Huh7 miR-122 Renilla luciferase sensor, 48 h; neutral wells = 0, positive control = 100 | activation (reporter increase), % at 12.5 µM | 340,000 tested, 0.3% active;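 active = mean replicate activation score at least 90 and every replicate individually at or above 90; inconclusive = only one of the two criteria met; inactive = neither criterion met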;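 also: higher luciferase means less miR-122 activity so hits act as miR-122 inhibitors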
rRNA inh HTS – reduced GFP signal of wild-type E. coli, primary screen, bacterial rRNA inhibitor project, GFP/RFP fluorescence, OD600, single point. E. coli WT GFP vs humanized-ribosome RFP mutants, 24 h; hits give low values; DMSO median 0, no signal -100. GFP signal change (wild-type ribosome), % (concentration not given with the values). 350,000 tested, 1.6% active. AID 720706, 2013;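 active = significant combined selectivity score with lowered wild-type GFP, culture density cut under 30%, mutant RFP and density less affected; inactive = any of these conditions unmet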
E-sel inducer – E-selectin induction in HUVECs, primary screen, imaging, HUVEC, immunofluorescence imaging, single point; activation, % at 7.58 µM; P16581; 260,000 tested, 0.37% active; AID 686992, 2013; normalized: neutral wells 0, TNF-alpha wells 100;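 active = mean E-selectin-positive cell signal at least 10% of the positive control, reached in at least 60% of replicates, without over 20% cell loss; inconclusive = no rule given, readout overlaps actives, possibly toxicity-flagged; inactive = the rest, including those meeting only one limit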
Target sequence (P16581 whole entry, looked up): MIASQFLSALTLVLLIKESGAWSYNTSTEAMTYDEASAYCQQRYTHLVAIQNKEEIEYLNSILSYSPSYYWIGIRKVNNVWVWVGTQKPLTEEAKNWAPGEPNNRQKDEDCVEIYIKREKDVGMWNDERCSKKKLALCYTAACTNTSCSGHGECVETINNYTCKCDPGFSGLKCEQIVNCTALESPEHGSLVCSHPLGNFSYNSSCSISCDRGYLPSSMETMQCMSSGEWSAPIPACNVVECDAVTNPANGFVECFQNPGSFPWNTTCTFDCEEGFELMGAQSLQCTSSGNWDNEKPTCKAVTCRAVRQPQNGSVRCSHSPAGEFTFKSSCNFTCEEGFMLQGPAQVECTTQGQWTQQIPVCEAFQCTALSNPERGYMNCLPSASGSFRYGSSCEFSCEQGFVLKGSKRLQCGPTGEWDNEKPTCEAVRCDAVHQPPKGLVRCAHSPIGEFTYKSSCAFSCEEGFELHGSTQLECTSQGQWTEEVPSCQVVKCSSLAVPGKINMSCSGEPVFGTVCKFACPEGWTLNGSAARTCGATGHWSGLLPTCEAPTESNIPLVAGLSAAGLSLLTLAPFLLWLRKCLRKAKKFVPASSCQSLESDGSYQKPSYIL
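assay system = HUVEC, human umbilical vein endothelial cells | input = 3,000 HUVEC seeded per well | medium = EGM-2 growth medium on 0.1% gelatin-coated wells | dosing = one compound dose added by pin transfer | signal = immunofluorescence imaging | read-out basis = % PE-positive cells | control set = TNF-alpha, DMSO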
Cneo AK release – Cryptococcus neoformans cell lysis inducers, primary screen, AK release luminescence, single concentration; C. neoformans lysis, adenylate kinase release luminescence, 4 h; normalised: neutral wells 0, clomiphene wells 100; lysis activity, % at 15 µM; 360,000 tested, 0.2% active; AID 651654, 2012;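 active = mean lysis activity across replicates of at least 80%, whatever share of replicates individually reach that level; inactive = mean lysis activity below 80%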
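Material – Cryptococcus neoformans yeast cells · Quantity – 5 × 10^6 yeast cells/mL · Buffer or medium – YPD medium · Compound – single dose · Timing – 4 h static compound exposure, 37 °C, read 1 h post-reagent · Signal – adenylate kinase release luminescence · Read-out basis – lysis from increased AK signal · Benchmarks – Clomiphene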
DENV2 CPE – inhibitors of DENV2 cytopathic effect, primary screen, cell-based, plate reader, single concentration; DENV2-infected cells, cytopathic effect rescue; CPE inhibition, % at 9.99 µM; 350,000 tested, 1.7% active; in the data active = CPE inhibition above about 20%, passing the limit was not always enough; inconclusive = no clear call, values can overlap the other calls; tested in BHK-21 cells
AID977621 – growth inhibition of wild-type GFP E. coli, dose response, H69 mutant RFP, cherry-pick; activity change, negative = inhibition at 50 µM; shares compounds with rRNA inh HTS; 1,900 tested, under 10 active; E. coli wild-type GFP strain growth, fluorescence, 24 h;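 active = Wild-type ribosome reporter drop at least double the humanized mutant ribosome reporter drop, growth loss under a set limit; inconclusive = no clear call, values can overlap the other calls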;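 also: wild-type GFP and H69 mutant RFP strains grown together 50/50 in each well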
AID977628 – E. coli growth inhibition, wild-type GFP versus h24 humanized RFP strain, dose response, h24 mutant RFP vs wild-type GFP, cherry-pick; shares compounds with rRNA inh HTS; E. coli WT GFP strain growth, fluorescence, 24 h; activity change, negative = inhibition at 50 µM; 1,900 tested, under 10 active;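 active = compound lowering the normal-ribosome reporter at least twice as much as the humanized-ribosome reporter, growth loss under a set limit; inconclusive = no clear call, values can overlap the other calls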;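 also: wild-type GFP and h24 humanized RFP strains co-cultured 1 to 1 per well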
Of the large screens only hits and unclear results are named; the others gave an inactive call (follow-up assays come after a bar, where shown); ! = not confirmed by another sample.

CO[C@@H]1CN(C)C(=O)c2cc(NC(=O)NC(C)C)ccc2OC[C@H](C)N(Cc2cncnc2)C[C@@H]1C	none (no result: DENV2 CPE)
Cc1noc(C)c1C(=O)NC(C)c1ccc(Cl)cc1Cl (stereo not drawn)	none
COc1ccc(NC(=O)c2nc[nH]c2C(=O)N(C)Cc2ccccc2)cc1	rRNA inh HTS -19 (no result: DENV2 CPE) | AID977621 inconclusive
CCCNC(=O)C[C@H]1C[C@@H]2c3cc(NC(=O)Nc4ccccc4)ccc3O[C@@H]2[C@H](CO)O1	none
CC(C)CC(NS(=O)(=O)OCC(Cl)(Cl)Cl)c1ccccc1 (stereo not drawn)	none
COCC(=O)N1[C@@H](CO)[C@@H](c2ccccc2)C12CN(C(=O)Nc1ccccc1F)C2	none (no result: miR122 inh, Cneo AK release)
c1ccc(CNc2ncnc3sccc23)cc1	rRNA inh HTS -21.3 (no result: miR122 inh) | AID977628 inconclusive
Cc1ncc([N+](=O)[O-])n1CC(=O)Nc1ccc(Cl)cc1	none
CC(=O)c1c(C)[nH]c(C(=O)Nc2nc(C)cs2)c1C	rRNA inh HTS -21 | AID977621 inactive | AID977628 inactive
CN(c1ccccc1)S(=O)(=O)c1cccc(NC(=O)c2ccncc2)c1	none (no result: miR122 inh, Cneo AK release)
O=C(O)c1cc(-c2cccs2)nn1-c1cccc(Cl)c1	rRNA inh HTS -33 | AID977621 inactive | AID977628 inconclusive
Cc1c(Br)c([N+](=O)[O-])nn1CC(=O)N1CCc2ccccc2C1	none
C[C@@H]1CN([C@H](C)CO)C(=O)Cc2cc(NC(=O)Cc3cn(C)c4ccccc34)ccc2O[C@@H]1CN(C)C(=O)Nc1ccccc1	none
O=S(=O)(c1ccc(F)cc1)N1C[C@@H]2N[C@H](C1)C2c1ccc(/C=C/c2ccccc2)cc1 (stereo partly drawn)	rRNA inh HTS -28! (no result: miR122 inh, Cneo AK release) | AID977621 inactive
CCCNC(=O)Nc1ccc2c(c1)OC[C@H](C)N(C(=O)c1ccccc1F)C[C@H](C)[C@@H](OC)CN(C)C2=O	none (no result: miR122 inh, Cneo AK release)
COc1ccc2c3c(n(C)c2c1)[C@@H](CO)N(C(=O)Nc1ccc(F)cc1)CC31CCN(Cc2ccccc2F)CC1	none (no result: miR122 inh, Cneo AK release)
CC1CN(CC(=O)Nc2nc3ccccc3s2)CC(C)O1 (stereo not drawn)	rRNA inh HTS -15 (no result: E-sel inducer) | AID977621 inactive | AID977628 inconclusive
Cc1nn(-c2cccc(Cl)c2)nc1C(=O)O	rRNA inh HTS -16.4 (no result: miR122 inh, E-sel inducer, Cneo AK release) | AID977621 inactive
COc1cc(OC)cc(C(=O)N[C@H](C(=O)OCC(=O)Nc2ccc(F)c(F)c2F)C(C)C)c1	rRNA inh HTS -19.6 | AID977621 inconclusive
COc1ccc2[nH]c(=O)c(CN(c3ccccc3OC)S(=O)(=O)c3ccccc3)cc2c1	none
CN(Cc1nnc(-c2ccc(F)cc2)o1)c1ccccc1	rRNA inh HTS -26 (no result: E-sel inducer) | AID977621 inactive | AID977628 inactive
CO[C@@H]1CN(C)C(=O)c2cc(NC(C)=O)ccc2OC[C@@H](C)N(C(=O)c2ccccn2)C[C@@H]1C	none
C[C@@H]1CN([C@H](C)CO)C(=O)c2cc(C3=CCCCC3)cnc2O[C@@H]1CN(C)C(=O)c1ccccn1	none
CC(=O)Nc1cccc(OCC(O)Cn2cnc3ccccc32)c1 (stereo not drawn)	none (no result: rRNA inh HTS, E-sel inducer, DENV2 CPE)
CCCc1nc2ccc(Br)cn2c1Cc1cccc(Cl)c1	rRNA inh HTS -22, DENV2 CPE inconclusive | AID977621 inactive | AID977628 inactive
CCn1cc(CCC(=O)NCCc2ccccc2)c2ccccc21	rRNA inh HTS -19 (no result: miR122 inh) | AID977621 inactive | AID977628 inconclusive
COc1cc(OC)cc(-c2c(-c3cccs3)c3cc(-c4ccc5c(c4)OCO5)ccc3n2C)c1	none
c1ccc2c(c1)CSc1ccccc1N2	rRNA inh HTS -23.8 | AID977621 inactive | AID977628 inactive
O=C(Nc1cccc(S(=O)(=O)c2cccc(NC(=O)C3CC3)c2)c1)C1CC1	rRNA inh HTS -23 (no result: E-sel inducer) | AID977621 inconclusive | AID977628 inactive
C[C@@H]1CCCCO[C@@H](CN(C)CC2CCCCC2)[C@@H](C)CN([C@@H](C)CO)C(=O)c2cc(NS(=O)(=O)c3ccc(F)cc3)ccc2O1	none
O=C(Nc1ccc2c(c1)OCCO2)c1ccccc1	none (no result: rRNA inh HTS, E-sel inducer, DENV2 CPE)
O=C(C[C@H]1CC[C@@H](NS(=O)(=O)c2ccccc2)[C@H](CO)O1)N1CCC(Cc2ccccc2)CC1	none (no result: miR122 inh, Cneo AK release)
COc1cc2cc(C(=O)Nc3ccc4c(c3)OCCO4)[nH]c2cc1OC	rRNA inh HTS -21 (no result: E-sel inducer) | AID977621 inactive | AID977628 inactive
CN(C)C(=O)C[C@H]1C[C@H]2c3cc(NC(=O)NC4CCCCC4)ccc3O[C@H]2[C@@H](CO)O1	none
COc1ccccc1N(C)S(=O)(=O)c1ccc(C(=O)NC(C)c2ccccc2)cc1 (stereo not drawn)	rRNA inh HTS -18 | AID977628 inconclusive
CSc1nc(SCCN(C)C)c2c3c(sc2n1)COC(C)(C)C3	rRNA inh HTS -23 (no result: miR122 inh, E-sel inducer, Cneo AK release) | AID977628 inactive
CN(C(=O)COC(=O)CSc1ccc(C(N)=O)cc1[N+](=O)[O-])C1CCCCC1	rRNA inh HTS -16 | AID977621 inactive | AID977628 inactive
Cc1ccc(NS(=O)(=O)c2cccc(C(=O)NC3CC3)c2)c(C)c1	DENV2 CPE inconclusive (no result: miR122 inh, E-sel inducer)
O=C(Nc1ccc(F)cc1)N1C[C@H]2[C@@H](c3ccccc31)[C@@H](CO)N2Cc1ccccc1	none
Cc1ccc(NC(=O)CCCSc2ccccc2)cc1S(=O)(=O)N1CCOCC1	rRNA inh HTS -24 | AID977621 inactive
COc1ccc(Nc2nc(NCCO)nc(N3CCCC3)n2)cc1	rRNA inh HTS -16 (no result: miR122 inh) | AID977621 inactive | AID977628 inconclusive
CCOC(=O)C(CC)Sc1cc(C)nc2ccc(OC)cc12 (stereo not drawn)	rRNA inh HTS -30.1 | AID977621 inactive
CCC(=O)Nc1ccc2c(c1)OC[C@@H](C)N(Cc1nccs1)C[C@H](C)[C@H](OC)CN(C)C2=O	none (no result: miR122 inh)
C[C@H](CO)N1C[C@H](C)[C@@H](CN(C)C(=O)C2CCC2)Oc2cc(-c3ccc(F)cc3)ccc2S1(=O)=O	none (no result: Cneo AK release, DENV2 CPE)
NC(=O)c1ccc(SCC(=O)OCC(=O)N2CCCCC2)c([N+](=O)[O-])c1	none (no result: miR122 inh, E-sel inducer, Cneo AK release)
